Source: ChEMBL document CHEMBL1828575, “Design, synthesis and antiproliferative activities of biarylolefins based on polyhydroxylated and carbohydrate scaffolds” (Eur J Med Chem, 2011)

Legend:
Type in all cases: functional
IGROV-1 = test: Cytotoxicity against human IGROV1 cells assessed as cellular growth at 10 uM after 48 hrs by SRB assay
Summary of the method: (§1)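 NCI60 single-dose screen of cells in RPMI 1640 with 5% FBS and 2 mM L-glutamine, preincubated 24 h at 37 °C, 5% CO₂. Cells were then exposed 48 h to compound added from DMSO stock. TCA-fixed, stained with 0.4% SRB in 1% acetic acid, dye solubilised in 10 mM Tris base and read at 515 nm. Growth is given as percent of untreated control.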

Malme-3M = test: Cytotoxicity against human MALME-3M cells assessed as cellular growth at 10 uM after 48 hrs by SRB assay
Summary of the method: (§2)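 NCI-60 panel lines grown in RPMI 1640 with 5% FBS and 2 mM L-glutamine. Plated at 5000–40,000 cells/well and preincubated 24 h at 37 °C, 5% CO₂, with time-zero plates fixed in TCA. Compounds, dissolved in DMSO and diluted in medium, were applied for 48 h. Cells were TCA-fixed (10% final for adherent, 16% for suspension) and stained with 0.4% SRB in 1% acetic acid. Dye was solubilised in 10 mM Tris base and read at 515 nm; growth was expressed as a percentage of untreated control.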

MCF7 = test: Cytotoxicity against human MCF7 cells assessed as cellular growth at 10 uM after 48 hrs by SRB assay; summary of the method: as §2
SF-295 = test: Cytotoxicity against human SF295 cells assessed as cellular growth at 10 uM after 48 hrs by SRB assay; summary of the method: as §2
HL-60(TB) = test: Cytotoxicity against human HL-60(TB) cells assessed as cellular growth at 10 uM after 48 hrs by SRB assay
RPMI-8226 = test: Cytotoxicity against human RPMI8226 cells assessed as cellular growth at 10 uM after 48 hrs by SRB assay; summary of the method: as §2
HCT-116 = test: Cytotoxicity against human HCT116 cells assessed as cellular growth at 10 uM after 48 hrs by SRB assay; summary of the method: as §1
MDA-MB-435 [1] = test: Cytotoxicity against human MDA-MB-435 cells assessed as cellular growth at 10 uM after 48 hrs by SRB assay; summary of the method: as §2
UACC-62 = test: Cytotoxicity against human UACC62 cells assessed as cellular growth at 10 uM after 48 hrs by SRB assay; summary of the method: as §2
NCI/ADR-RES = test: Cytotoxicity against human NCI/ADR-RES cells assessed as cellular growth at 10 uM after 48 hrs by SRB assay; summary of the method: as §2
SK-OV-3 [2] = test: Cytotoxicity against human SKOV3 cells assessed as cellular growth at 10 uM after 48 hrs by SRB assay; summary of the method: as §2
T47D = test: Cytotoxicity against human T47D cells assessed as cellular growth at 10 uM after 48 hrs by SRB assay; summary of the method: as §2
HOP-92 = test: Antitumor activity against human HOP92 cells after 48 hrs by SRB assay; settings: HOP-92, 48 h
Summary of the method: (§3)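 NCI60 panel in RPMI 1640 with 5% FBS and 2 mM L-glutamine. Cells were plated at 5000–40,000/well by doubling time, held 24 h, then time-zero plates were TCA-fixed. Five concentrations (10-fold or half-log dilutions of DMSO stocks) were applied for 48 h at 37 °C, 5% CO2. Cells were fixed with cold TCA (10% final adherent, 16% suspension) and stained with 0.4% SRB. Bound dye was dissolved in 10 mM Tris and read at 515 nm. GI50, TGI and LC50 were calculated per line.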

MDA-MB-435 [3] = test: Antitumor activity against human MDA-MB-435 cells after 48 hrs by SRB assay; settings: MDA-MB-435, 48 h; summary of the method: as §3
A498 = test: Antitumor activity against human A498 cells after 48 hrs by SRB assay; settings: A498, 48 h; summary of the method: as §3
SK-OV-3 [4] = test: Antitumor activity against human SKOV3 cells after 48 hrs by SRB assay; settings: SK-OV-3, 48 h
Summary of the method: (§4)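 NCI60 panel cells grown in RPMI 1640 with 5% FBS and 2 mM L-glutamine, plated at 5000–40,000 cells/well and preincubated 24 h at 37 °C, 5% CO₂. Compound was added from DMSO at five concentrations, 10-fold or 1/2 log dilutions, then incubated 48 h.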

SW-620 = test: Antitumor activity against human SW620 cells after 48 hrs by SRB assay; settings: SW-620, 48 h; summary of the method: as §4
HCC 2998 = test: Antitumor activity against human HCC2998 cells after 48 hrs by SRB assay; settings: HCC 2998, 48 h; summary of the method: as §3
HCT-15 = test: Antiproliferative activity against human HCT15 cells after 48 hrs by SRB assay; settings: HCT-15, 48 h
Summary of the method: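 NCI60 screen: cells grown in RPMI 1640 with 5% FBS and 2 mM L-glutamine, plated at 5000–40,000 cells/well by doubling time, preincubated 24 h at 37 °C with 5% CO2. Compounds were diluted from DMSO stocks and given for 48 h, at five concentrations for dose response. A time-zero plate was TCA-fixed. Cells were TCA-fixed, stained with 0.4% SRB and read at 515 nm, with growth expressed relative to untreated controls.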

[5] = read-out: LC50 (the source's name)
[6] = read-out: pLC50 (the source's name) (converted)

Compound: COc1ccc(/C(=C2\O[C@@H]([C@H]3COC(C)(C)O3)[C@H]3OC(C)(C)O[C@@H]23)c2cc(OC)c(OC)c(OC)c2)cc1O
- Activity (IGROV-1): 92.61%
- Activity (Malme-3M): 69.57%
- Activity (MCF7): 60.66%
- Activity (SF-295): 77.57%
- Activity (HL-60(TB)): -0.37%
- Activity (RPMI-8226): 36.38%
- Activity (HCT-116): 78.08%
- Activity (MDA-MB-435 [1]): -10.2%
- Activity (UACC-62): 82.85%
- Activity (NCI/ADR-RES): -10.52%
- Activity (SK-OV-3 [2]): 90.14%
- Activity (T47D): 115.08%
- GI50 (HOP-92): 4 µM
- TGI (HOP-92): 38.3 µM
- CC50 (HOP-92; [5]): > 100 µM
- GI50 (MDA-MB-435 [3]): 3.61 µM
- TGI (MDA-MB-435 [3]): 17.5 µM
- CC50 (MDA-MB-435 [3]; [5]): > 100 µM
- GI50 (A498; read-out: GI50): 32.1 µM
- CC50 (A498; [5]): > 100 µM
- TGI (A498; read-out: TGI): 97.4 µM
- GI50 (A498; read-out: pGI50 (converted)): 32.4 µM
- CC50 (A498; [6]): > 100 µM
- TGI (A498; read-out: pTGI (converted)): 97.7 µM
- GI50 (SK-OV-3 [4]; read-out: GI50): 12.6 µM
- CC50 (SK-OV-3 [4]; [5]): > 100 µM
- TGI (SK-OV-3 [4]; read-out: TGI): 91.7 µM
- GI50 (SK-OV-3 [4]; read-out: pGI50 (converted)): 12.6 µM
- CC50 (SK-OV-3 [4]; [6]): > 100 µM
- TGI (SK-OV-3 [4]; read-out: pTGI (converted)): 91.2 µM
- GI50 (SW-620; read-out: GI50): 7.28 µM
- CC50 (SW-620; [5]): > 100 µM
- TGI (SW-620; read-out: TGI): > 100 µM
- GI50 (SW-620; read-out: pGI50 (converted)): 7.24 µM
- CC50 (SW-620; [6]): > 100 µM
- TGI (SW-620; read-out: pTGI): > 100 µM
- GI50 (HCC 2998; read-out: GI50): 31.1 µM
- CC50 (HCC 2998; [5]): > 100 µM
- TGI (HCC 2998; read-out: TGI): 80.4 µM
- GI50 (HCC 2998; read-out: pGI50 (converted)): 30.9 µM
- CC50 (HCC 2998; [6]): > 100 µM
- TGI (HCC 2998; read-out: pTGI (converted)): 81.3 µM
- CC50 (HCT-15; [5]): > 100 µM
- CC50 (HCT-15; [6]): > 100 µM
